Results published in ChEMBL document CHEMBL4257459, “Synergistic antifungal effect of cyclized chalcone derivatives and fluconazole against Candida albicans” (2017).
≈ marks a conversion by molar mass, not a printed value.

Columns and labels:
Candida albicans [1] = assay: Antifungal activity against fluconazole resistant Candida albicans 167-2 in presence of fluconazole by CLSI protocol based broth microdilution method; format: functional
Summary of the method: (§1)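 Checkerboard-style combination with fluconazole at a 1 : 1 ratio, over concentrations 2–4 fold below each agent's MIC alone, by CLSI broth microdilution. Fractional inhibitory concentration index calculated and interpreted as synergy (<0.5), additive (0.5–1), indifferent or antagonistic.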

Candida albicans [2] = assay: Antifungal activity against Candida albicans ATCC 90028 by CLSI protocol based broth microdilution method; format: functional
Summary of the method: (§2)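 Clinical isolates and control strain subcultured at least twice on TSA, 37 °C, 48 h. MICs by CLSI M27-A3 broth microdilution; compounds dissolved in DMSO to 2000 μg mL–1 stock. Fluconazole positive control, culture, media and DMSO vehicle controls in each run. Duplicate experiments; MIC in μg mL–1.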

Candida albicans [3] = assay: Inhibition of ABC efflux pumps in fluconazole susceptible Candida albicans 0079gr assessed as reduction in energy-dependent rhodamine 6G efflux in presence of 0.1 M glucose after 25 mins by fluorescence assay relative to control
Summary of the method: (§3)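 Cells grown in TSB at 37 °C for 8 h, washed, resuspended in glucose-free PBS at 1 × 10^8 cells. De-energized 45 min with 5 mM deoxyglucose plus 5 mM dinitrophenol. […] Washed, sampled 5–25 min, then 0.1 M glucose added. Absorbance 527 nm, R6G from standard curve.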

Candida albicans [4] = assay: Inhibition of ABC efflux pumps in fluconazole susceptible Candida albicans 003gr assessed as reduction in energy-dependent rhodamine 6G efflux in presence of 0.1 M glucose after 25 mins […] relative to control
Candida albicans [5] = assay: Antifungal activity against fluconazole susceptible Candida albicans 002B1 by CLSI protocol based broth microdilution method; format: functional; summary of the method: as §2
Candida albicans [6] = assay: Antifungal activity against fluconazole susceptible Candida albicans 0079gr in presence of fluconazole by CLSI protocol based broth microdilution method; format: functional
Candida albicans [7] = assay: Antifungal activity against fluconazole susceptible Candida albicans 004gr in presence of fluconazole by CLSI protocol based broth microdilution method; format: functional
Candida albicans [8] = assay: Down regulation of ERG11 gene expression in fluconazole resistant Candida albicans A171 at MIC after 2 hrs by qRT PCR analysis relative to control; format: functional
Summary of the method: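 Cells exposed 2 h to test agents at MIC. Total RNA isolated, cDNA synthesized, qPCR for ERG11 with ACT1 as endogenous control. Triplicate independent experiments, reported as mean ± standard deviation.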

Candida albicans [9] = assay: Antifungal activity against fluconazole susceptible Candida albicans 004B1 in presence of fluconazole by CLSI protocol based broth microdilution method; format: functional
Candida albicans [10] = assay: Antifungal activity against fluconazole resistant Candida albicans A171 in presence of fluconazole by CLSI protocol based broth microdilution method; format: functional; summary of the method: as §1
Candida albicans [11] = assay: Antifungal activity against fluconazole susceptible Candida albicans 004B1 by CLSI protocol based broth microdilution method; format: functional; summary of the method: as §2
Candida albicans [12] = assay: Antifungal activity against fluconazole resistant Candida albicans A171 by CLSI protocol based broth microdilution method; format: functional
Summary of the method: (§4)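 Broth microdilution per CLSI M27-A3 against clinical C. albicans isolates. Strains sub-cultured at least twice on Tryptone Soya Agar, 37 °C, 48 h. Compounds dissolved in DMSO at 2000 μg mL–1 stock. Fluconazole positive control, plus culture, media and vehicle controls. Run in duplicate; MIC in μg mL–1.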

Candida albicans [13] = assay: Inhibition of ABC efflux pumps in fluconazole susceptible Candida albicans 004gr assessed as reduction in energy-dependent rhodamine 6G efflux in presence of 0.1 M glucose after 25 mins by fluorescence assay relative to control; summary of the method: as §3
Candida albicans [14] = assay: Antifungal activity against fluconazole susceptible Candida albicans 003gr by CLSI protocol based broth microdilution method; format: functional; summary of the method: as §2
Candida albicans [15] = assay: Antifungal activity against fluconazole resistant Candida albicans 167-2 by CLSI protocol based broth microdilution method; format: functional; summary of the method: as §4
Candida albicans [16] = assay: Antifungal activity against fluconazole susceptible Candida albicans 002B1 in presence of fluconazole by CLSI protocol based broth microdilution method; format: functional
Candida albicans [17] = assay: Inhibition of ABC efflux pumps in fluconazole resistant Candida albicans 167-1 assessed as reduction in energy-dependent rhodamine 6G efflux in presence of 0.1 M glucose after 25 mins […] relative to control
Candida albicans [18] = assay: Antifungal activity against Candida albicans ATCC 90028 in presence of fluconazole by CLSI protocol based broth microdilution method; format: functional
Candida albicans [19] = assay: Antifungal activity against fluconazole susceptible Candida albicans 0072gr in presence of fluconazole by CLSI protocol based broth microdilution method; format: functional
Candida albicans [20] = assay: Inhibition of ABC efflux pumps in fluconazole resistant Candida albicans 167-2 assessed as reduction in energy-dependent rhodamine 6G efflux in presence of 0.1 M glucose after 25 mins […] relative to control
Candida albicans [21] = assay: Antifungal activity against fluconazole susceptible Candida albicans 0072gr by CLSI protocol based broth microdilution method; format: functional; summary of the method: as §2
Candida albicans [22] = assay: Antifungal activity against fluconazole resistant Candida albicans 167-1 by CLSI protocol based broth microdilution method; format: functional; summary of the method: as §4
Candida albicans [23] = assay: Inhibition of ABC efflux pumps in fluconazole resistant Candida albicans A171 assessed as reduction in energy-dependent rhodamine 6G efflux in presence of 0.1 M glucose after 25 mins by fluorescence assay relative to control; summary of the method: as §3
Candida albicans [24] = assay: Inhibition of ergosterol biosynthesis in fluconazole resistant Candida albicans A171 at 0.5 to 1 times MIC relative to control; format: functional
Summary of the method: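 Total sterols quantified by alcoholic KOH extraction in cells grown in 50 ml TSB with compounds at MIC and ½ MIC; untreated and 8 μg mL–1 fluconazole controls. Spectral scan; ergosterol content from A281.5 and A230 absorbances, dilution factor and pellet weight, correcting for 24(28) DHE.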

Candida albicans [25] = assay: Antifungal activity against fluconazole susceptible Candida albicans 003gr in presence of fluconazole by CLSI protocol based broth microdilution method; format: functional
Candida albicans [26] = assay: Inhibition of ergosterol biosynthesis in fluconazole susceptible Candida albicans ATCC 90028 at 0.5 to 1 times MIC relative to control; format: functional
Summary of the method: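 ATCC90028 grown in 50 ml TSB with MIC and ½ MIC of compound; untreated and 8 μg mL–1 fluconazole controls. Sterols extracted by alcoholic KOH method and spectrophotometrically scanned; ergosterol % calculated from A281.5 and A230 (E values 290 and 518) with dilution factor, per pellet weight.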

Candida albicans [27] = assay: Inhibition of ABC efflux pumps in fluconazole susceptible Candida albicans 002B1 assessed as reduction in energy-dependent rhodamine 6G efflux in presence of 0.1 M glucose after 25 mins […] relative to control
Candida albicans [28] = assay: Inhibition of ABC efflux pumps in fluconazole susceptible Candida albicans 0072gr assessed as reduction in energy-dependent rhodamine 6G efflux in presence of 0.1 M glucose after 25 mins […] relative to control
Candida albicans [29] = assay: Antifungal activity against fluconazole susceptible Candida albicans 004gr by CLSI protocol based broth microdilution method; format: functional; summary of the method: as §2
Candida albicans [30] = assay: Antifungal activity against fluconazole susceptible Candida albicans 0079gr by CLSI protocol based broth microdilution method; format: functional; summary of the method: as §2
Candida albicans [31] = assay: Antifungal activity against fluconazole resistant Candida albicans 167-1 in presence of fluconazole by CLSI protocol based broth microdilution method; format: functional; summary of the method: as §1
Candida albicans [32] = assay: Down regulation of ERG11 gene expression in fluconazole susceptible Candida albicans ATCC 90028 at MIC after 2 hrs by qRT PCR analysis relative to control; format: functional
Summary of the method: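 Cells exposed to compound at MIC for 2 h; total RNA isolated, cDNA synthesised, ERG11 measured by real-time qPCR with ACT1 as endogenous control. Triplicate independent experiments; mean ± standard deviation.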

Candida albicans [33] = assay: Inhibition of ABC efflux pumps in fluconazole susceptible Candida albicans 004B1 assessed as reduction in energy-dependent rhodamine 6G efflux in presence of 0.1 M glucose after 25 mins by fluorescence assay relative to control; summary of the method: as §3

SMILES	fractional inhibitory concentration index (FICI) (Candida albicans [1])	MIC (Candida albicans [2]) [µg/mL]	inhibition (Candida albicans [3]) [%]	inhibition (Candida albicans [4]) [%]	MIC (Candida albicans [5]) [µg/mL]	fractional inhibitory concentration index (FICI) (Candida albicans [6])	fractional inhibitory concentration index (FICI) (Candida albicans [7])	fold change (FC) (Candida albicans [8])	fractional inhibitory concentration index (FICI) (Candida albicans [9])	fractional inhibitory concentration index (FICI) (Candida albicans [10])	MIC (Candida albicans [11]) [µg/mL]	MIC (Candida albicans [12]) [µg/mL]	inhibition (Candida albicans [13]) [%]	MIC (Candida albicans [14]) [µg/mL]	MIC (Candida albicans [15]) [µg/mL]	fractional inhibitory concentration index (FICI) (Candida albicans [16])	inhibition (Candida albicans [17]) [%]	fractional inhibitory concentration index (FICI) (Candida albicans [18])	fractional inhibitory concentration index (FICI) (Candida albicans [19])	inhibition (Candida albicans [20]) [%]	also measured
O=C1NC(c2ccccc2)=CC(c2ccc(C3C=C(c4ccccc4)NC(=O)N3)cc2)N1 (centres undefined)	0.031	0.25 to 2 (≈ 0.592 to 4.73 µM)	< 20	< 20	0.25 to 2 (≈ 0.592 to 4.73 µM)	0.13 - 0.38	0.13 - 0.38	1.25 - 10	0.13 - 0.38	0.031 - 0.25	0.25 to 2 (≈ 0.592 to 4.73 µM)	4 to 8 (≈ 9.47 to 18.9 µM)	< 20	0.25 to 2 (≈ 0.592 to 4.73 µM)	4 to 8 (≈ 9.47 to 18.9 µM)	0.13 - 0.38	< 20	0.13 - 0.38	0.13 - 0.38	< 20	MIC (Candida albicans [21]): 0.25 to 2 µg/mL (≈ 0.592 to 4.73 µM); MIC (Candida albicans [22]): 4 to 8 µg/mL (≈ 9.47 to 18.9 µM); inhibition (Candida albicans [23]): < 20%; inhibition (INH) (Candida albicans [24]): 49 - 94%; fractional inhibitory concentration index (FICI) (Candida albicans [25]): 0.13 - 0.38; inhibition (INH) (Candida albicans [26]): 66 - 99%; inhibition (Candida albicans [27]): < 20%; inhibition (Candida albicans [28]): < 20%; MIC (Candida albicans [29]): 0.25 to 2 µg/mL (≈ 0.592 to 4.73 µM); MIC (Candida albicans [30]): 0.25 to 2 µg/mL (≈ 0.592 to 4.73 µM); fractional inhibitory concentration index (FICI) (Candida albicans [31]): 0.031 - 0.25; fold change (FC) (Candida albicans [32]): 1.5 - 13; inhibition (Candida albicans [33]): < 20%
NC(=S)N1N=C(c2ccccc2)CC1c1ccc(C2CC(c3ccccc3)=NN2C(N)=S)cc1 (centres undefined)	0.372 - 1.5	8 to 125 (≈ 16.5 to 258 µM)	< 20	< 20	8 to 125 (≈ 16.5 to 258 µM)	0.53 - 2.19	0.53 - 2.19	1.25 - 10	0.53 - 2.19	0.372 - 1.5	8 to 125 (≈ 16.5 to 258 µM)	125 to 500 (≈ 258 to 1030 µM)	< 20	8 to 125 (≈ 16.5 to 258 µM)	125 to 500 (≈ 258 to 1030 µM)	0.53 - 2.19	< 20	0.53 - 2.19	0.53 - 2.19	< 20	MIC (Candida albicans [21]): 8 to 125 µg/mL (≈ 16.5 to 258 µM); MIC (Candida albicans [22]): 125 to 500 µg/mL (≈ 258 to 1030 µM); inhibition (Candida albicans [23]): < 20%; inhibition (INH) (Candida albicans [24]): 49 - 94%; fractional inhibitory concentration index (FICI) (Candida albicans [25]): 0.53 - 2.19; inhibition (INH) (Candida albicans [26]): 66 - 99%; inhibition (Candida albicans [27]): < 20%; inhibition (Candida albicans [28]): < 20%; MIC (Candida albicans [29]): 8 to 125 µg/mL (≈ 16.5 to 258 µM); MIC (Candida albicans [30]): 8 to 125 µg/mL (≈ 16.5 to 258 µM); fractional inhibitory concentration index (FICI) (Candida albicans [31]): 0.372 - 1.5; fold change (FC) (Candida albicans [32]): 1.5 - 13; inhibition (Candida albicans [33]): < 20%
c1ccc(C2=NOC(c3ccc(C4CC(c5ccccc5)=NO4)cc3)C2)cc1 (centres undefined)	0.532 - 1.02	2 to 8 (≈ 5.43 to 21.7 µM)	< 20	< 20	2 to 8 (≈ 5.43 to 21.7 µM)	0.37 - 0.75	0.37 - 0.75	1.25 - 10	0.37 - 0.75	0.532 - 1.02	2 to 8 (≈ 5.43 to 21.7 µM)	8 to 16 (≈ 21.7 to 43.4 µM)	< 20	2 to 8 (≈ 5.43 to 21.7 µM)	8 to 16 (≈ 21.7 to 43.4 µM)	0.37 - 0.75	< 20	0.37 - 0.75	0.37 - 0.75	< 20	MIC (Candida albicans [21]): 2 to 8 µg/mL (≈ 5.43 to 21.7 µM); MIC (Candida albicans [22]): 8 to 16 µg/mL (≈ 21.7 to 43.4 µM); inhibition (Candida albicans [23]): < 20%; inhibition (INH) (Candida albicans [24]): 49 - 94%; fractional inhibitory concentration index (FICI) (Candida albicans [25]): 0.37 - 0.75; inhibition (INH) (Candida albicans [26]): 66 - 99%; inhibition (Candida albicans [27]): < 20%; inhibition (Candida albicans [28]): < 20%; MIC (Candida albicans [29]): 2 to 8 µg/mL (≈ 5.43 to 21.7 µM); MIC (Candida albicans [30]): 2 to 8 µg/mL (≈ 5.43 to 21.7 µM); fractional inhibitory concentration index (FICI) (Candida albicans [31]): 0.532 - 1.02; fold change (FC) (Candida albicans [32]): 1.5 - 13; inhibition (Candida albicans [33]): < 20%
